From ChEMBL document CHEMBL1122917, “Vinblastin-23-oyl amino acid derivatives: chemistry, physicochemical data, toxicity, and antitumor activities against P388 and L1210 leukemias” (J Med Chem, 1985)

Assays:
Type in all cases: functional
Mus musculus [1] = test: Number of survivors on 60th day at dose 20 mg/kg/day in 10 mice implanted with P388 leukemia cell line; 0/10
Mus musculus [2] = test: Percent increase in life span of DBA2 mice after inoculation with L1210 leukemia intravenously at a dose of 40 mg/kg per day; conditions: route intravenous
Mus musculus [3] = test: Percent increase in life span of DBA2 mice after inoculation with L1210 leukemia intravenously at a dose of 45 mg/kg per day; conditions: route intravenous
Procedure, shortened: (§1)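 Female DBA2 mice inoculated iv on day 0 with 10^4 L1210 cells; drugs given iv as sulfate salts in physiological saline, mostly once on day 1. %ILS from all deaths and survivors as (T/C × 100) − 100; survivors scored on days 30 and 60.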

Mus musculus [4] = test: Number of survivors on 60th day at dose 50 mg/kg/day in 9 mice implanted with P388 leukemia cell line; 0/9
Mus musculus [5] = test: Number of survivors of DBA2 mice on 30th day after inoculation with L1210 leukemia cell line intravenously at a dose of 40 mg/kg/day; 0/10; conditions: route intravenous
Mus musculus [6] = test: Number of survivors of DBA2 mice on 30th day after inoculation with L1210 leukemia cell line intravenously at a dose of 45 mg/kg/day; 0/10; conditions: route intravenous
Mus musculus [7] = test: Percent increase in life span at dose 20 mg/kg/day in 10 mice implanted with P388 leukemia cell line
Procedure, shortened: (§2)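 Female DBA2 mice inoculated iv on day 0 with 10^4 P388 cells; single iv treatment on day 1 with drug as sulfate salt in physiological saline. Survival followed; %ILS from all deaths and survivors as (T/C × 100) − 100, maximal MST 30 days; survivors counted on days 30 and 60. Most experiments confirmed three times.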

Mus musculus [8] = test: Percent increase in life span at dose 30 mg/kg/day in 10 mice implanted with P388 leukemia cell line; procedure, shortened: as §2
Mus musculus [9] = test: Percent increase in life span at dose 40 mg/kg/day in 10 mice implanted with P388 leukemia cell line; procedure, shortened: as §2
Mus musculus [10] = test: Percent increase in life span at dose 45 mg/kg/day in 10 mice implanted with P388 leukemia cell line
Mus musculus [11] = test: Number of survivors on 60th day at dose 30 mg/kg/day in 10 mice implanted with P388 leukemia cell line; 0/10
Mus musculus [12] = test: Number of survivors on 60th day at dose 40 mg/kg/day in 10 mice implanted with P388 leukemia cell line; 0/10
Mus musculus [13] = test: Number of survivors on 60th day at dose 45 mg/kg/day in 10 mice implanted with P388 leukemia cell line; 0/10
Mus musculus [14] = test: Number of survivors on 30th day at dose 20 mg/kg/day in 10 mice implanted with P388 leukemia cell line; 0/10
Mus musculus [15] = test: Number of survivors on 30th day at dose 40 mg/kg/day in 10 mice implanted with P388 leukemia cell line; 0/10
Mus musculus [16] = test: Number of survivors on 30th day at dose 45 mg/kg/day in 10 mice implanted with P388 leukemia cell line; 2/10
Mus musculus [17] = test: Number of survivors of DBA2 mice on 60th day after inoculation with L1210 leukemia cell line intravenously at a dose of 40 mg/kg/day; 0/10; conditions: route intravenous
Mus musculus [18] = test: Number of survivors of DBA2 mice on 60th day after inoculation with L1210 leukemia cell line intravenously at a dose of 45 mg/kg/day; 0/10; conditions: route intravenous
Mus musculus [19] = test: Number of survivors on 30th day at dose 50 mg/kg/day in 9 mice implanted with P388 leukemia cell line; 0/9
Mus musculus [20] = test: Percent increase in life span at dose 50 mg/kg/day in 10 mice implanted with P388 leukemia cell line; procedure, shortened: as §2
Mus musculus [21] = test: Number of survivors on 30th day at dose 30 mg/kg/day in 10 mice implanted with P388 leukemia cell line; 1/10
Mus musculus [22] = test: Number of survivors on 60th day at dose 50 mg/kg/day in 10 mice implanted with P388 leukemia cell line; 0/10
Mus musculus [23] = test: Number of survivors on 30th day at dose 50 mg/kg/day in 10 mice implanted with P388 leukemia cell line; 0/10
Mus musculus [24] = test: Number of survivors on 60th day at dose 10 mg/kg/day in 10 mice implanted with P388 leukemia cell line; 0/10
Mus musculus [25] = test: Number of survivors on 30th day at dose 10 mg/kg/day in 10 mice implanted with P388 leukemia cell line; 0/10
Mus musculus [26] = test: Percent increase in life span of DBA2 mice after inoculation with L1210 leukemia intravenously at a dose of 50 mg/kg per day; conditions: route intravenous; procedure, shortened: as §1
Mus musculus [27] = test: Percent increase in life span of DBA2 mice after inoculation with L1210 leukemia intravenously at a dose of 55 mg/kg per day; conditions: route intravenous; procedure, shortened: as §1
Mus musculus [28] = test: Number of survivors on 60th day at dose 55 mg/kg/day in 10 mice implanted with P388 leukemia cell line
Mus musculus [29] = test: Number of survivors on 60th day at dose 60 mg/kg/day in 10 mice implanted with P388 leukemia cell line; procedure, shortened: as §2
Mus musculus [30] = test: Percent increase in life span at dose 70 mg/kg/day in 10 mice implanted with P388 leukemia cell line; procedure, shortened: as §2
Mus musculus [31] = test: Number of survivors of DBA2 mice on 30th day after inoculation with L1210 leukemia cell line intravenously at a dose of 50 mg/kg/day; 0/10; conditions: route intravenous
Mus musculus [32] = test: Number of survivors of DBA2 mice on 30th day after inoculation with L1210 leukemia cell line intravenously at a dose of 55 mg/kg/day; 0/10; conditions: route intravenous
Mus musculus [33] = test: Number of survivors on 60th day at dose 50 mg/kg/day in 10 mice implanted with P388 leukemia cell line
Mus musculus [34] = test: Percent increase in life span at dose 55 mg/kg/day in 10 mice implanted with P388 leukemia cell line; procedure, shortened: as §2
Mus musculus [35] = test: Percent increase in life span at dose 60 mg/kg/day in 10 mice implanted with P388 leukemia cell line; procedure, shortened: as §2
Mus musculus [36] = test: Number of survivors on 60th day at dose 40 mg/kg/day in 10 mice implanted with P388 leukemia cell line
Mus musculus [37] = test: Number of survivors on 30th day at dose 30 mg/kg/day in 10 mice implanted with P388 leukemia cell line
Mus musculus [38] = test: Number of survivors on 30th day at dose 40 mg/kg/day in 10 mice implanted with P388 leukemia cell line
Mus musculus [39] = test: Number of survivors on 30th day at dose 50 mg/kg/day in 10 mice implanted with P388 leukemia cell line
Mus musculus [40] = test: Number of survivors on 60th day at dose 30 mg/kg/day in 10 mice implanted with P388 leukemia cell line
Mus musculus [41] = test: Number of survivors on 60th day at dose 70 mg/kg/day in 10 mice implanted with P388 leukemia cell line; procedure, shortened: as §2
Mus musculus [42] = test: Number of survivors on 30th day at dose 55 mg/kg/day in 10 mice implanted with P388 leukemia cell line
Mus musculus [43] = test: Number of survivors on 30th day at dose 60 mg/kg/day in 10 mice implanted with P388 leukemia cell line
Mus musculus [44] = test: Number of survivors of DBA2 mice on 60th day after inoculation with L1210 leukemia cell line intravenously at a dose of 50 mg/kg/day; 0/10; conditions: route intravenous
Mus musculus [45] = test: Number of survivors of DBA2 mice on 60th day after inoculation with L1210 leukemia cell line intravenously at a dose of 55 mg/kg/day; 0/10; conditions: route intravenous
Mus musculus [46] = test: Number of survivors on 30th day at dose 70 mg/kg/day in 10 mice implanted with P388 leukemia cell line

## CCOC(=O)[C@@H](Cc1c[nH]c2ccccc12)NC(=O)[C@@]1(O)[C@H](O)[C@]2(CC)C=CCN3CC[C@@]4(c5cc([C@@]6(C(=O)OC)C[C@H]7C[N@](CCc8c6[nH]c6ccccc86)C[C@](O)(CC)C7)c(OC)cc5N(C)[C@@]14C)[C@@H]32
Mus musculus [1]
  Survivors: 0
Mus musculus [2]
  ILS at 40 mg/kg/day: 21.8%
Mus musculus [3]
  ILS at 45 mg/kg/day: 34.6%
Mus musculus [4]
  Survivors: 0
Mus musculus [5]
  Survivors: 0
Mus musculus [6]
  Survivors: 0
Mus musculus [7]
  ILS at 20 mg/kg/day: 18.7%
Mus musculus [8]
  ILS at 30 mg/kg/day: 41.4%
Mus musculus [9]
  ILS at 40 mg/kg/day: 53.8%
Mus musculus [10]
  ILS at 45 mg/kg/day: 85%
Mus musculus [11]
  Survivors: 0
Mus musculus [12]
  Survivors: 0
Mus musculus [13]
  Survivors: 0
Mus musculus [14]
  Survivors: 0
Mus musculus [15]
  Survivors: 0
Mus musculus [16]
  Survivors: 2
Mus musculus [17]
  Survivors: 0
Mus musculus [18]
  Survivors: 0
Mus musculus [19]
  Survivors: 0
Mus musculus [20]
  ILS at 50 mg/kg/day: 59%
Mus musculus [21]
  Survivors: 1

## CCOC(=O)[C@H](CCC(=O)O)NC(=O)[C@@]1(O)[C@H](O)[C@]2(CC)C=CCN3CC[C@@]4(c5cc([C@@]6(C(=O)OC)C[C@H]7C[N@](CCc8c6[nH]c6ccccc86)C[C@](O)(CC)C7)c(OC)cc5N(C)[C@@]14C)[C@@H]32
Mus musculus [1]
  Survivors: 0
Mus musculus [7]
  ILS at 20 mg/kg/day: 10%
Mus musculus [22]
  Survivors: 0
Mus musculus [9]
  ILS at 40 mg/kg/day: 34.5%
Mus musculus [12]
  Survivors: 0
Mus musculus [14]
  Survivors: 0
Mus musculus [15]
  Survivors: 0
Mus musculus [23]
  Survivors: 0
Mus musculus [24]
  Survivors: 0
Mus musculus [25]
  Survivors: 0
Mus musculus [20]
  ILS at 50 mg/kg/day: 2.8%

## CC[C@]1(O)C[C@@H]2C[N@](CCc3c([nH]c4ccccc34)[C@@](C(=O)OC)(c3cc4c(cc3OC)N(C)[C@@]3(C)[C@@](O)(C(=O)N[C@@H](Cc5c[nH]c6ccccc56)C(=O)OC)[C@H](O)[C@]5(CC)C=CCN6CC[C@]43[C@@H]65)C2)C1
Mus musculus [26]
  ILS at 50 mg/kg/day: 47.4%
Mus musculus [27]
  ILS at 55 mg/kg/day: 60.2%
Mus musculus [28]
  Survivors: 1
Mus musculus [29]
  Survivors: 2
Mus musculus [30]
  ILS at 70 mg/kg/day: 145%
Mus musculus [31]
  Survivors: 0
Mus musculus [32]
  Survivors: 0
Mus musculus [33]
  Survivors: 1
Mus musculus [8]
  ILS at 30 mg/kg/day: 33.9%
Mus musculus [9]
  ILS at 40 mg/kg/day: 42.8%
Mus musculus [34]
  ILS at 55 mg/kg/day: 85.8%
Mus musculus [35]
  ILS at 60 mg/kg/day: 132%
Mus musculus [36]
  Survivors: 0
Mus musculus [37]
  Survivors: 0
Mus musculus [38]
  Survivors: 0
Mus musculus [39]
  Survivors: 1
Mus musculus [40]
  Survivors: 0
Mus musculus [41]
  Survivors: 3
Mus musculus [42]
  Survivors: 2
Mus musculus [43]
  Survivors: 3
Mus musculus [44]
  Survivors: 0
Mus musculus [45]
  Survivors: 0
Mus musculus [46]
  Survivors: 5
Mus musculus [20]
  ILS at 50 mg/kg/day: 110%
